Experimental data from ChEMBL document CHEMBL1123247, “Nucleoside conjugates. 7. Synthesis and antitumor activity of 1-beta-D-arabinofuranosylcytosine conjugates of ether lipids” (J Med Chem, 1986).

Key:
L1210 [1] = assay: Antitumor activity was determined against the ip implanted L1210 leukemia in mice by change in […] at 200 mg/kg (treatment of 1qd schedule) dosage; type: functional, Mus musculus; settings: route intraperitoneal
Outline: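 DBA/2J mice, 6 per group (wt 23-28 g), inoculated ip with 1×10^6 L1210 cells on day 0. Treatment was given ip in 0.9% NaCl with 0.5% Tween-80, starting 24 h later. Weight change was taken on day 8. Mice were observed daily until death or 45 days. Median survival T/C and %ILS = (T/C − 1) × 100 came from survivors per NCI protocols, and 45-day survivors were counted.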

L1210 [2] = assay: Antitumor activity was determined against the ip implanted L1210 leukemia in mice by range in survival days at 200 mg/kg (treatment of 1qd schedule) dosage; Range is 14-23; type: functional, Mus musculus; settings: route intraperitoneal
Outline: (§1)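 DBA/2J mice, 23-28 g, in groups of 6, were inoculated ip with 1×10^6 L1210 cells on day 0. Dosing was ip starting 24 h later on the stated daily schedules. Conjugates were given as sonicated solutions and reference prodrugs as suspensions in 0.9% NaCl with 0.5% Tween-80. Mice were observed daily until death or 45 days. Median survival T/C was calculated from survivors per NCI protocols.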

L1210 [3] = assay: Antitumor activity was determined against the ic implanted L1210 lymphoid leukemia in mice by range in survival days at 300 mg/kg (1 qd treatment schedule) dosage; Range is 14-18; type: functional, Mus musculus
P388 [4] = assay: Antitumor activity was determined against the ip implanted P388 leukemia in mice by percent increase in life span at 200 mg/kg (1 qd treatment schedule) dosage; type: functional, Mus musculus; settings: route intraperitoneal
Outline: (§2)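 DBA/2J mice, 23-33 g, in groups of 6, were inoculated ip with 1×10^6 P388 cells on day 0. Dosing was ip from 24 h on the stated schedules, in 0.9% NaCl with 0.5% Tween-80 (sonicated solution or suspension). Survival was followed daily until death or 45 days. Median T/C was calculated from survivors per NCI protocols, with ILS = (T/C − 1) × 100.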

L1210 [5] = assay: Antitumor activity was determined against the ip implanted L1210 leukemia in mice by percent median survival rate (treated/control) at 200 mg/kg (treatment of 1qd schedule) dosage; 19.5/7.0; type: functional, Mus musculus; settings: route intraperitoneal; outline: as §1
L1210 [6] = assay: Antitumor activity against ip implanted L1210 leukemia in mice expressed as active dose range (1 qd treatment schedule) required to produce increase in life span by >25% was determined; Range is 100-250; type: functional, Mus musculus
Outline: (§3)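 DBA/2J mice, groups of 6 (23-28 g), were inoculated ip with 1 × 10^6 L1210 cells on day 0. Dosing was ip from 24 h, in 0.9% NaCl with 0.5% Tween-80 (sonicated solution or suspension). Mice were observed daily until death or day 45. Median survival T/C followed NCI protocols, and ILS = (T/C − 1) × 100. Active range means doses giving ILS ≥25%; optimal dose means greatest ILS.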

L1210 [7] = assay: Antitumor activity was determined against the ic implanted L1210 lymphoid leukemia in mice by change in body weight at 300 mg/kg (1 qd treatment schedule) dosage
L1210 [8] = assay: Antitumor activity was determined against the ic implanted L1210 lymphoid leukemia in mice by median survival time at 300 mg/kg (1 qd treatment schedule) dosage; 14.5/7.0
P388 [9] = assay: Antitumor activity was determined against the ip implanted P388 leukemia in mice by percent median survival rate (treated/control) at 200 mg/kg (1 qd treatment schedule) dosage; >45.0/12.0; type: functional, Mus musculus; settings: route intraperitoneal
P388 [10] = assay: Antitumor activity was determined against the ip implanted P388 leukemia in mice by range in survival days at 200 mg/kg (1 qd treatment schedule) dosage; Range is 24->45; type: functional, Mus musculus; settings: route intraperitoneal
P388 [11] = assay: Antitumor activity was determined against the ip implanted P388 leukemia in mice by 45-day survivors in mice at 200 mg/kg (1 qd treatment schedule) dosage; type: functional, Mus musculus; settings: route intraperitoneal; outline: as §2
L1210 [12] = assay: Antitumor activity against the ic implanted L1210 lymphoid leukemia in mice expressed as optimal dose (1 qd treatment schedule) required to produce greatest increase in life span was determined; type: functional, Mus musculus
Outline: (§4)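 DBA/2J mice, groups of 6 (26-32 g), got 1 × 10^5 L1210 cells ic on day 0. Dosing was ip starting 24 h later, as a sonicated solution or suspension in 0.9% NaCl with 0.5% Tween-80, over a wide dose range. Mice were followed daily until death. Median survival T/C was taken from survivors per NCI protocols, and ILS = (T/C − 1) × 100. Active range means doses giving ILS ≥25%; optimal dose means greatest ILS.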

L1210 [13] = assay: Antitumor activity was determined against the ip implanted L1210 leukemia in mice by percent increase in life span at 200 mg/kg (treatment of 1qd schedule) dosage; type: functional, Mus musculus; settings: route intraperitoneal
Outline: (§5)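 DBA/2J mice in groups of 6 (wt 23-28 g) were inoculated ip with 1×10^6 L1210 cells on day 0. Dosing was ip from 24 h, in 0.9% NaCl with 0.5% Tween-80 (conjugates sonicated), across a range of doses. Mice were observed daily until death or 45 days. Median T/C was computed from survivors per NCI protocols, and ILS = (T/C − 1)×100.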

P388 [14] = assay: Antitumor activity was determined against the ip implanted P388 leukemia in mice by change in […] at 200 mg/kg (1 qd treatment schedule) dosage; type: functional, Mus musculus; settings: route intraperitoneal
Outline: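 P388 leukemia, 1×10^6 cells implanted ip on day 0 into DBA/2J mice, groups of 6 (wt 23-33 g). Dosing ip started 24 h post-inoculation, vehicle 0.9% NaCl containing 0.5% Tween-80. Animals were observed daily until death or 45 days. Outputs were weight change, median survival T/C from survivors per NCI protocols, and %ILS = (T/C − 1) × 100.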

P388 [15] = assay: Antitumor activity against ip implanted P388 leukemia in mice expressed as active dose range (1 qd treatment schedule) required to produce increase in life span by >25% was determined; Range is 200-300; type: functional, Mus musculus
Outline: (§6)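 P388 leukemia: 1 × 10^6 cells were given ip on day 0 to DBA/2J mice, groups of 6 (23-33 g). Treatment was ip from 24 h after inoculation, vehicle 0.9% NaCl with 0.5% Tween-80. Mice were observed daily until death or 45 days. Median survival T/C was calculated from survivors per NCI protocols, and ILS = (T/C − 1) × 100. Active range means doses giving ILS ≥25%; optimal dose means greatest ILS.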

L1210 [16] = assay: Antitumor activity against the ip implanted L1210 leukemia in mice expressed as optimal dose (1 qd treatment schedule) required to produce greatest increase in life span was determined; type: functional, Mus musculus; outline: as §3
L1210 [17] = assay: Antitumor activity was determined against the ip implanted L1210 leukemia in mice by 45-day survivors in mice at 200 mg/kg (treatment of 1qd schedule) dosage; type: functional, Mus musculus; settings: route intraperitoneal; outline: as §5
L1210 [18] = assay: Antitumor activity was determined against the ic implanted L1210 lymphoid leukemia in mice by percent increase in life span at 300 mg/kg (1 qd treatment schedule) dosage; type: functional, Mus musculus; outline: as §4
P388 [19] = assay: Antitumor activity against the ip implanted P388 leukemia in mice expressed as optimal dose (1 qd treatment schedule) required to produce greatest increase in life span was determined; type: functional, Mus musculus; outline: as §6

Compound: CCCCCCCCCCCCCCCC(=O)Nc1ccn([C@@H]2O[C@H](CO)[C@@H](O)[C@@H]2O)c(=O)n1
- Weight change (L1210 [1]): -0.5 g mouse-1
- Range (L1210 [2]): 14
- Range (L1210 [3]): 14
- ILS (P388 [4]): >275
- median survival time (L1210 [5]): 19.5 days
- Active dose range (L1210 [6]): 100 mg/kg/day
- Weight change (L1210 [7]): -2.04 g mouse-1
- median survival time (L1210 [8]): 14.5 days
- T/C (P388 [9]): >45%
- Range (P388 [10]): 24
- Survivors (P388 [11]): 5
- Optimal dose (L1210 [12]): 300 mg
- ILS (L1210 [13]): 179
- Weight change (P388 [14]): 0.75 g mouse-1
- Active dose range (P388 [15]): 200 mg/kg/day
- Optimal dose (L1210 [16]): 200 mg/kg/day
- Survivors (L1210 [17]): 0
- ILS (L1210 [18]): 107
- Optimal dose (P388 [19]): 200 mg
